In ChEMBL document CHEMBL3244396, “Synthesis and antileukemic activity of 5-substituted 2,3-dihydro-6,7-bis(hydroxymethyl)-1H-pyrrolizine diesters” (J Med Chem, 1977):

Legend:
Mus musculus [1] = experiment: Toxicity in female CDF1 mouse allografted with mouse P388 cells assessed as animal survival at 200 mg/kg, ip administered daily for 9 days as saline with Tween-80 solution starting 24 hrs after tumor inoculation; assay type: organism-based; parameters: dose 200 mg/kg, route intraperitoneal; conditions: in vivo
Method in brief: (§1)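 P-388 leukemia ascitic fluid implanted ip. Compound dosed ip in saline with Tween-80 vehicle, once daily for nine doses from 24 h after tumor inoculation. Acute toxicity scored as toxicity-day survivors per group. Survival was followed up to 30 days, with 30-day survival counted as "cure". Follows NCI screening protocols.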

Mus musculus [2] = experiment: Toxicity in female CDF1 mouse allografted with mouse P388 cells assessed as animal survival at 25 mg/kg, ip administered daily for 9 days as saline with Tween-80 solution starting 24 hrs after tumor inoculation; assay type: organism-based; parameters: dose 25 mg/kg, route intraperitoneal; conditions: in vivo; method in brief: as §1
P388 [3] = experiment: Antitumor activity against mouse P388 cells allografted in female CDF1 mouse assessed as change in body weight at 50 mg/kg, ip administered daily for 9 days as saline with Tween-80 solution starting 24 hrs after tumor inoculation; assay type: functional; conditions: route intraperitoneal
Method in brief: (§2)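 Ascitic fluid carrying P388 cells was inoculated ip. Compound was given ip in nine daily doses, starting 24 h after inoculation, in Klucel (hydroxypropylcellulose) suspension or in saline with Tween-80. Body-weight difference (treated minus control) was recorded on day 5. Survival was scored as %T/C of median survival time, and 30-day survival counted as cure.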

P388 [4] = experiment: Antitumor activity against mouse P388 cells allografted in female CDF1 mouse assessed as change in body weight at 6.25 mg/kg, ip administered daily for 9 days as saline with Tween-80 solution starting 24 hrs after tumor inoculation; assay type: functional; conditions: route intraperitoneal; method in brief: as §2
P388 [5] = experiment: Antitumor activity against mouse P388 cells allografted in female CDF1 mouse assessed as disease cures by measuring 30-days host survival at 12.5 mg/kg, ip administered daily for 9 days as saline with Tween-80 solution starting 24 hrs after tumor inoculation relative to control; assay type: functional; conditions: route intraperitoneal
Method in brief: (§3)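 P388 ascitic cell inoculum given ip to CDF1 mice of the sex in each line. Nine daily ip doses in saline with Tween-80 as vehicle, starting 24 h after inoculation. Median survival time expressed as %T/C (>125 significant); "cure" defined as 30-day survival.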

P388 [6] = experiment: Antitumor activity against mouse P388 cells allografted in male CDF1 mouse assessed as change in body weight at 50 mg/kg, ip administered daily for 9 days as saline with Tween-80 solution starting 24 hrs after tumor inoculation; assay type: functional; conditions: route intraperitoneal; method in brief: as §2
P388 [7] = experiment: Antitumor activity against mouse P388 cells allografted in male CDF1 mouse assessed as disease cures by measuring 30-days host survival at 12.5 mg/kg, ip administered daily for 9 days as saline with Tween-80 solution starting 24 hrs after tumor inoculation relative to control; assay type: functional; conditions: route intraperitoneal; method in brief: as §3
P388 [8] = experiment: Antitumor activity against mouse P388 cells allografted in male CDF1 mouse assessed as change in body weight at 12.5 mg/kg, ip administered daily for 9 days as saline with Tween-80 solution starting 24 hrs after tumor inoculation; assay type: functional; conditions: route intraperitoneal; method in brief: as §2
P388 [9] = experiment: Antitumor activity against mouse P388 cells allografted in female CDF1 mouse assessed as change in body weight at 25 mg/kg, ip administered daily for 9 days as saline with Tween-80 solution starting 24 hrs after tumor inoculation; assay type: functional; conditions: route intraperitoneal; method in brief: as §2
P388 [10] = experiment: Antitumor activity against mouse P388 cells allografted in male CDF1 mouse assessed as change in body weight at 25 mg/kg, ip administered daily for 9 days as saline with Tween-80 solution starting 24 hrs after tumor inoculation; assay type: functional; conditions: route intraperitoneal; method in brief: as §2
P388 [11] = experiment: Antitumor activity against mouse P388 cells allografted in male CDF1 mouse assessed as disease cures by measuring 30-days host survival at 6.25 mg/kg, ip administered daily for 9 days as saline with Tween-80 solution starting 24 hrs after tumor inoculation relative to control; assay type: functional; conditions: route intraperitoneal; method in brief: as §3
P388 [12] = experiment: Antitumor activity against mouse P388 cells allografted in female CDF1 mouse assessed as change in body weight at 100 mg/kg, ip administered daily for 9 days as saline with Tween-80 solution starting 24 hrs after tumor inoculation; assay type: functional; conditions: route intraperitoneal; method in brief: as §2
P388 [13] = experiment: Antitumor activity against mouse P388 cells allografted in female CDF1 mouse assessed as disease cures by measuring 30-days host survival at 25 mg/kg, ip administered daily for 9 days as saline with Tween-80 solution starting 24 hrs after tumor inoculation relative to control; assay type: functional; conditions: route intraperitoneal; method in brief: as §3
Mus musculus [14] = experiment: Toxicity in male CDF1 mouse allografted with mouse P388 cells assessed as animal survival at 25 mg/kg, ip administered daily for 9 days as saline with Tween-80 solution starting 24 hrs after tumor inoculation; assay type: organism-based; parameters: dose 25 mg/kg, route intraperitoneal; conditions: in vivo; method in brief: as §1
P388 [15] = experiment: Antitumor activity against mouse P388 cells allografted in male CDF1 mouse assessed as disease cures by measuring 30-days host survival at 25 mg/kg, ip administered daily for 9 days as saline with Tween-80 solution starting 24 hrs after tumor inoculation relative to control; assay type: functional; conditions: route intraperitoneal; method in brief: as §3
Mus musculus [16] = experiment: Toxicity in male CDF1 mouse allografted with mouse P388 cells assessed as animal survival at 6.25 mg/kg, ip administered daily for 9 days as saline with Tween-80 solution starting 24 hrs after tumor inoculation; assay type: organism-based; parameters: dose 6.25 mg/kg, route intraperitoneal; conditions: in vivo; method in brief: as §1
P388 [17] = experiment: Antitumor activity against mouse P388 cells allografted in male CDF1 mouse assessed as change in body weight at 6.25 mg/kg, ip administered daily for 9 days as saline with Tween-80 solution starting 24 hrs after tumor inoculation; assay type: functional; conditions: route intraperitoneal; method in brief: as §2
P388 [18] = experiment: Antitumor activity against mouse P388 cells allografted in female CDF1 mouse assessed as disease cures by measuring 30-days host survival at 6.25 mg/kg, ip administered daily for 9 days as saline with Tween-80 solution starting 24 hrs after tumor inoculation relative to control; assay type: functional; conditions: route intraperitoneal; method in brief: as §3
Mus musculus [19] = experiment: Toxicity in female CDF1 mouse allografted with mouse P388 cells assessed as animal survival at 12.5 mg/kg, ip administered daily for 9 days as saline with Tween-80 solution starting 24 hrs after tumor inoculation; assay type: organism-based; parameters: dose 12.5 mg/kg, route intraperitoneal; conditions: in vivo; method in brief: as §1
P388 [20] = experiment: Antitumor activity against mouse P388 cells allografted in female CDF1 mouse assessed as change in body weight at 200 mg/kg, ip administered daily for 9 days as saline with Tween-80 solution starting 24 hrs after tumor inoculation; assay type: functional; conditions: route intraperitoneal; method in brief: as §2
Mus musculus [21] = experiment: Toxicity in male CDF1 mouse allografted with mouse P388 cells assessed as animal survival at 12.5 mg/kg, ip administered daily for 9 days as saline with Tween-80 solution starting 24 hrs after tumor inoculation; assay type: organism-based; parameters: dose 12.5 mg/kg, route intraperitoneal; conditions: in vivo; method in brief: as §1
Mus musculus [22] = experiment: Toxicity in female CDF1 mouse allografted with mouse P388 cells assessed as animal survival at 400 mg/kg, ip administered daily for 9 days as saline with Tween-80 solution starting 24 hrs after tumor inoculation; assay type: organism-based; parameters: dose 400 mg/kg, route intraperitoneal; conditions: in vivo; method in brief: as §1
P388 [23] = experiment: Antitumor activity against mouse P388 cells allografted in female CDF1 mouse assessed as change in body weight at 12.5 mg/kg, ip administered daily for 9 days as saline with Tween-80 solution starting 24 hrs after tumor inoculation; assay type: functional; conditions: route intraperitoneal; method in brief: as §2
P388 [24] = experiment: Antitumor activity against mouse P388 cells allografted in female CDF1 mouse assessed as change in body weight at 400 mg/kg, ip administered daily for 9 days as saline with Tween-80 solution starting 24 hrs after tumor inoculation; assay type: functional; conditions: route intraperitoneal; method in brief: as §2
Mus musculus [25] = experiment: Toxicity in female CDF1 mouse allografted with mouse P388 cells assessed as animal survival at 6.25 mg/kg, ip administered daily for 9 days as saline with Tween-80 solution starting 24 hrs after tumor inoculation; assay type: organism-based; parameters: dose 6.25 mg/kg, route intraperitoneal; conditions: in vivo; method in brief: as §1

CCNC(=O)OCc1c(COC(=O)NCC)c(-c2ccc(Cl)c(Cl)c2)n2c1CCC2
Activity (Mus musculus [1]): Toxic
Activity (Mus musculus [2]): Non-toxic
Activity (P388 [3]): -4.4 g
Activity (P388 [4]): -1.8 g
T/C (P388 [5]): 170%
Activity (P388 [6]): -8 g
T/C (P388 [7]): 168%
Activity (P388 [8]): -2.5 g
Activity (P388 [9]): -2.4 g
Activity (P388 [10]): -4.4 g
T/C (P388 [11]): 168%
Activity (P388 [12]): -3 g
T/C (P388 [13]): 103%
Activity (Mus musculus [14]): Non-toxic
T/C (P388 [15]): 165%
Activity (Mus musculus [16]): Non-toxic
Activity (P388 [17]): -2.1 g
T/C (P388 [18]): 154%
Activity (Mus musculus [19]): Non-toxic
Activity (P388 [20]): -1.4 g
Activity (Mus musculus [21]): Non-toxic
Activity (Mus musculus [22]): Toxic
Activity (P388 [23]): -1.8 g
Activity (P388 [24]): -1.4 g
Activity (Mus musculus [25]): Non-toxic
